# Assays:
# [1] = target: T1, Indoleamine 2,3-dioxygenase 1 (Homo sapiens, UniProt P14902); assay: Inhibition of IDO1 in recombinant IFN-gamma induced human HeLa cells incubated for 18 hrs by fluorescence microplate reader assay
# Procedure, shortened: (§1)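 HeLa (human) or M109 (murine) cells induced with IFNγ to express IDO1, then cellular IDO1 activity measured; values are the average of N = 2 unless noted.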
# [2] = Metabolic stability in rat liver microsomes assessed as parent compound remaining at 0.5 uM after 10 mins; format: ADME, Microsome; conditions: read-out: Stabilty
# Procedure, shortened: (§2)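 Parent compound at 0.5 μM incubated 10 min with 1 mg/mL human, mouse or rat liver microsomes; fraction of parent remaining reported; average of N = 2 unless noted.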
# [3] = target: Indoleamine 2,3-dioxygenase 1 (Mus musculus, UniProt P28776); assay: Inhibition of IDO1 in recombinant IFN-gamma induced mouse M109 cells incubated for 18 hrs by fluorescence microplate reader assay; format: cell-based; procedure, shortened: as §1
# [4] = Metabolic stability in human liver microsomes assessed as parent compound remaining at 0.5 uM after 10 mins; format: ADME, Microsome; conditions: read-out: Stabilty; procedure, shortened: as §2
# [5] = Metabolic stability in mouse liver microsomes assessed as parent compound remaining at 0.5 uM after 10 mins; format: ADME, Microsome; conditions: read-out: Stabilty; procedure, shortened: as §2
# [6] = target: T1, Indoleamine 2,3-dioxygenase 1; assay: Inhibition of IDO1 in IFN-gamma/LPS induced human whole blood assessed as tryptophan/kynurenine level measured after 18 hrs by RapidFire mass spectrometry; format: tissue-based
# [7] = in vivo; conditions: mouse, tumor, po, 60 mg/kg
# [8] = Induction of proliferation of human T eff cells by T cell/DC mixed lymphocyte reaction (MLR) assay
# [9] = In vivo inhibition of IDO1 in mouse xenografted with human SKOV3 cells assessed as reduction in tumor kynurenine AUEC at 60 mg/kg, po qd for 5 days measured upto 24 hrs after dosing relative to vehicle treated control; format: functional; conditions: SK-OV-3, po, 120 h, time 5 day
# Procedure, shortened: (§3)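 nu/nu nude mice carrying SKOV3 tumors grown 2 weeks; dosed QD for 5 days starting day 14. On day 18, tumor sampled at 2, 6 and 24 h for drug level and kynurenine. […] Kyn reduction measured at steady state after the 5th dose, taken as area under the Kyn concentration–time curve 0–24 h versus vehicle control.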
# [10] = Metabolic stability assessed as rat CYP-mediated metabolism by measuring half life; format: ADME
# [11] = Metabolic stability assessed as dog CYP-mediated metabolism by measuring half life; format: ADME, Canis lupus familiaris
# [12] = AUC (0 to 24 hrs) in mouse xenografted with human SKOV3 cells assessed in tumor at 20 mg/kg, po qd for 5 days measured upto 24 hrs after dosing; format: ADME, organism-based; set-up: route oral, dose 20 mg/kg, time 5 day; procedure, shortened: as §3
# [13] = Metabolic stability assessed as mouse CYP-mediated metabolism by measuring half life; format: ADME
# [14] = target: Cytochrome P450 2C19 (Homo sapiens, UniProt P33261); assay: Inhibition of recombinant human CYP2C19; format: ADME
# [15] = Metabolic stability assessed as human CYP-mediated metabolism by measuring half life; format: ADME
# [16] = target: Cytochrome P450 2C9 (Homo sapiens, UniProt P11712); assay: Inhibition of recombinant human CYP2C9; format: ADME
# [17] = target: T2, Cytochrome P450 2C8 (Homo sapiens, UniProt P10632); assay: Inhibition of recombinant human CYP2C8; format: ADME
# T2 sequence (P10632 whole entry): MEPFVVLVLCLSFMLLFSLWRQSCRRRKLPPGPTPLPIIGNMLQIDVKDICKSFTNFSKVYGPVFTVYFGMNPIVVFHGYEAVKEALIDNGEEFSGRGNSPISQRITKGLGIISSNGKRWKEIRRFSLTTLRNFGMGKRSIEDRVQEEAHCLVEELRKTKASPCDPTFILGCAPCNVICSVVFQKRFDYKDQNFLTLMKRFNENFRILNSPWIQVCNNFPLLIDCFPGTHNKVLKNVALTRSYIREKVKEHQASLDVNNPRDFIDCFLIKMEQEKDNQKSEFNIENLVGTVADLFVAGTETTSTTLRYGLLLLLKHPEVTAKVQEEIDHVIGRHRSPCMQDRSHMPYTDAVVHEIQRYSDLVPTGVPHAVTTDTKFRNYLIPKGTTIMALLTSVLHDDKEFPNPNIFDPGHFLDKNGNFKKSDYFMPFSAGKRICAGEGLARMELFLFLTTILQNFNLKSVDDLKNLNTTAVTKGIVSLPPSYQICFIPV
# [18] = target: T3, Cytochrome P450 1A2 (Homo sapiens, UniProt P05177); assay: Inhibition of recombinant human CYP1A2; format: ADME
# T3 sequence (P05177 whole entry): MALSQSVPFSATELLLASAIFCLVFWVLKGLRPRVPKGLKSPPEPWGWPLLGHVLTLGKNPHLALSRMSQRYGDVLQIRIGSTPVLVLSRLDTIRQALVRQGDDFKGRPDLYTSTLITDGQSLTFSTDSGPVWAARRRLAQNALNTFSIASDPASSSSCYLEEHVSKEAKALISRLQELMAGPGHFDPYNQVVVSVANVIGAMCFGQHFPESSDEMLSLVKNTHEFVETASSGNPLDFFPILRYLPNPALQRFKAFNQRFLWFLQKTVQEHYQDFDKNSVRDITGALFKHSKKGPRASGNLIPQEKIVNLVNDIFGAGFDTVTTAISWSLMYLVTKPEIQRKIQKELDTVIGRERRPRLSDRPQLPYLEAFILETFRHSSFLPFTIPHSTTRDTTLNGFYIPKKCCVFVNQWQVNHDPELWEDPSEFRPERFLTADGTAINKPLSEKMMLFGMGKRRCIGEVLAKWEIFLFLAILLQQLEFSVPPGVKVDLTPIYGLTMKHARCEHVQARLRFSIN
# [19] = target: Cytochrome P450 2D6 (Homo sapiens, UniProt P10635); assay: Inhibition of recombinant human CYP2D6; format: ADME
# [20] = Permeability across apical to basolateral side in human Caco2 cells; format: ADME, cell-based; conditions: Caco-2, read-out: permeability
# [21] = Permeability across basolateral to apical side in human Caco2 cells; format: ADME, cell-based; conditions: Caco-2, read-out: permeability
# [22] = Metabolic stability assessed as rat UGT -mediated metabolism by measuring half life; format: ADME
# [23] = Metabolic stability assessed as dog UGT -mediated metabolism by measuring half life; format: ADME, Canis lupus familiaris
# [24] = Metabolic stability assessed as mouse UGT -mediated metabolism by measuring half life; format: ADME
# [25] = Metabolic stability assessed as cynomolgus monkey UGT -mediated metabolism by measuring half life; format: ADME, Macaca fascicularis
# [26] = Metabolic stability assessed as human UGT-mediated metabolism by measuring half life; format: ADME
# [27] = Permeability at pH 5.5 by PAMPA; format: ADME; conditions: read-out: permeability
# [28] = Metabolic stability assessed as cynomolgus monkey CYP-mediated metabolism by measuring half life; format: ADME, Macaca fascicularis
# [29] = Permeability at pH 7.4 by PAMPA; format: ADME; conditions: read-out: permeability
# [30] = target: Cytochrome P450 3A4 (Homo sapiens, UniProt P08684); assay: Inhibition of recombinant human CYP3A4; format: ADME
# Chain of Cytochrome P450 3A4 (P08684 whole entry): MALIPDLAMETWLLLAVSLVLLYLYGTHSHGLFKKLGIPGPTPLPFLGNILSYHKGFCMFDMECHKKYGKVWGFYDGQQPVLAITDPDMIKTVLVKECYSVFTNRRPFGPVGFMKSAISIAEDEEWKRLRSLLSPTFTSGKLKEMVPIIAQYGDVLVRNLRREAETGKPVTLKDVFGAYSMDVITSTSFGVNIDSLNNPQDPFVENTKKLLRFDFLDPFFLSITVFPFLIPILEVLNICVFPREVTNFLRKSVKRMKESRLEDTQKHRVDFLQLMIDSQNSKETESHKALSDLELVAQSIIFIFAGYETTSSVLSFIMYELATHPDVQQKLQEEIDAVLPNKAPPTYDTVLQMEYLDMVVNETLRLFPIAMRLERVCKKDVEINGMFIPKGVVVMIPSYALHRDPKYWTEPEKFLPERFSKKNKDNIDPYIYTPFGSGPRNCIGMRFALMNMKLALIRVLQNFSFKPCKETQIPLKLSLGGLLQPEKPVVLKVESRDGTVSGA
# T1 sequence (P14902 whole entry): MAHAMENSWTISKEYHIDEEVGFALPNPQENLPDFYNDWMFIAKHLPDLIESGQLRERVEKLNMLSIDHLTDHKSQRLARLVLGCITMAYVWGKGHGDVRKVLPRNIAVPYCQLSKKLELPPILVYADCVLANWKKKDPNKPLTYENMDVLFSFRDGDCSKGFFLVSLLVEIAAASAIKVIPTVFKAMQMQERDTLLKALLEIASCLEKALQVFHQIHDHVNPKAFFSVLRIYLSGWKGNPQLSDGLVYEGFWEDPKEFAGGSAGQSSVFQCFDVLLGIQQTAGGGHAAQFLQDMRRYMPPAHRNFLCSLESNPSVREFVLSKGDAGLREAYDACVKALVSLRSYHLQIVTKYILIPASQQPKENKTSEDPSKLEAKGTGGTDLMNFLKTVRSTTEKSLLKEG
# Chain of Indoleamine 2,3-dioxygenase 1 (Mus musculus, UniProt P28776) (P28776 whole entry): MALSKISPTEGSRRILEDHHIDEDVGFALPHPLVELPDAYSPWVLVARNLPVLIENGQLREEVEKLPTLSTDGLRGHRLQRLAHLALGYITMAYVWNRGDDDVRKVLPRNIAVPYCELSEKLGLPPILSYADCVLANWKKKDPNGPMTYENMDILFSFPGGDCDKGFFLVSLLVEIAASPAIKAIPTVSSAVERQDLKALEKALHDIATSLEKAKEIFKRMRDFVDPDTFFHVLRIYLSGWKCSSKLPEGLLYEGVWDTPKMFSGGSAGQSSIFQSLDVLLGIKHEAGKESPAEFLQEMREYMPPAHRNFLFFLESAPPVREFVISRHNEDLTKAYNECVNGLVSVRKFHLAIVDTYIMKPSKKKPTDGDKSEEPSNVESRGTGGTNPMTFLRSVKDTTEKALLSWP
# Chain of Cytochrome P450 2C9 (P11712 whole entry): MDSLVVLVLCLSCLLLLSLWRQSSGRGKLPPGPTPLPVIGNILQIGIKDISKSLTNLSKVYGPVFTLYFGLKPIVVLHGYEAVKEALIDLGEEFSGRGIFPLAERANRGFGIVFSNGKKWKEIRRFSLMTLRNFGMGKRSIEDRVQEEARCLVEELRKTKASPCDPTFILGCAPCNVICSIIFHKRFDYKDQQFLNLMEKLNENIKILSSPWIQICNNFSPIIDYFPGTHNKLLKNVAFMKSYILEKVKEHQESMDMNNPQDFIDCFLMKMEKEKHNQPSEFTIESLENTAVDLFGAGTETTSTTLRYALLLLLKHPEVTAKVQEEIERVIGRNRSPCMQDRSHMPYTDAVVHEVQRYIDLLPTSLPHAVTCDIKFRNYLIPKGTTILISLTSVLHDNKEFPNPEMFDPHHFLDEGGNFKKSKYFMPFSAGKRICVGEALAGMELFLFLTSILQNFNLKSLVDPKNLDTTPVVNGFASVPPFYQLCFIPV
# Chain of Cytochrome P450 2D6 (P10635 whole entry): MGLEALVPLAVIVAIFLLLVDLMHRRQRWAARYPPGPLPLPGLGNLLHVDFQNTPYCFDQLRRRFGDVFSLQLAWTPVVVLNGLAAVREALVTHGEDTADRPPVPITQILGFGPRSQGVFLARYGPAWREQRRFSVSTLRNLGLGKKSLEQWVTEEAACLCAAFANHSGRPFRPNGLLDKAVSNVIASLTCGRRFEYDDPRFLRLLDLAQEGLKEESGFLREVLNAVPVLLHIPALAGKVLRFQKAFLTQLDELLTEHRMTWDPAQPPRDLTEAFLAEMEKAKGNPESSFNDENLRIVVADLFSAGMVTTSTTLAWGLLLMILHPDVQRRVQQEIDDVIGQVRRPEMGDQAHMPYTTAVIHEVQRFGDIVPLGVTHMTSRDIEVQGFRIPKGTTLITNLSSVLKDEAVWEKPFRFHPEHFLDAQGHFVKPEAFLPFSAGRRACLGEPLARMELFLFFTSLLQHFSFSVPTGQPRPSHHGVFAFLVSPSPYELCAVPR
# Chain of Cytochrome P450 2C19 (P33261 whole entry): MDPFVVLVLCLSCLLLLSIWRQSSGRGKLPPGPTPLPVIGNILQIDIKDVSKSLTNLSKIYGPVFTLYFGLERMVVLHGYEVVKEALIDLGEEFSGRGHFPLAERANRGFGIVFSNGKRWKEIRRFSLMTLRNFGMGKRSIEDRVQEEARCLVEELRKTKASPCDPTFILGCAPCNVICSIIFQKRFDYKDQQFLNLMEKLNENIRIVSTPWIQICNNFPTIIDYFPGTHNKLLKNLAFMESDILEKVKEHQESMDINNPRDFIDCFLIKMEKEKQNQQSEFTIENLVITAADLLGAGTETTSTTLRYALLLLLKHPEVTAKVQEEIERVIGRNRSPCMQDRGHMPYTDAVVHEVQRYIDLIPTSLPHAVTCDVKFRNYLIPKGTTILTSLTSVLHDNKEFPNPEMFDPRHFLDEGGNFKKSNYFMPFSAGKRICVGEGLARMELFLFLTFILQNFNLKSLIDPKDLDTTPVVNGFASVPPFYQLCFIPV
structure (smiles),measurement,setting,value
C[C@@H](c1nc2ccc(F)cc2[nH]1)[C@H]1CC[C@@H](c2ccnc3ccc(F)cc32)CC1,IC50,[1],3 nM
same,"remaining at 10 min, 0.5 µM",[2],0%
same,IC50,[3],22 nM
same,"remaining at 10 min, 0.5 µM",[4],42%
same,"remaining at 10 min, 0.5 µM",[5],5%
CCOCC(Nc1nnc(-c2ccc(OC)cc2)o1)[C@H]1CC[C@@H](c2ccnc3ccc(C(F)(F)F)cc32)CC1 (some centres not stated),IC50,[1],13 nM
same,"remaining at 10 min, 0.5 µM",[2],53%
same,IC50,[3],57 nM
same,"remaining at 10 min, 0.5 µM",[4],60%
same,IC50,[6],96 nM
same,"remaining at 10 min, 0.5 µM",[5],41%
C[C@@H](C(=O)Nc1ccc(Cl)cc1)[C@H]1CC[C@@H](c2ccnc3ccc(F)cc32)CC1,AUC at 120 h,[7],34.9 µM·h
same,"remaining at 10 min, 0.5 µM",[2],86%
same,EC50,[8],2 nM
same,inhibition in vivo at 60 mg/kg,[9],61%
CCC(Nc1nnc(-c2ccc(OC)cc2)o1)[C@H]1CC[C@@H](c2ccnc3ccc(C(F)(F)F)cc32)CC1 (some centres not stated),IC50,[1],3 nM
same,"remaining at 10 min, 0.5 µM",[2],100%
same,IC50,[3],6 nM
same,"remaining at 10 min, 0.5 µM",[4],83%
same,IC50,[6],50 nM
same,"remaining at 10 min, 0.5 µM",[5],39%
COc1ccc(Nc2nnc([C@H](C)[C@H]3CC[C@@H](c4ccnc5ccc(F)cc54)CC3)o2)cc1,IC50,[1],165 nM
same,"remaining at 10 min, 0.5 µM",[2],0.4%
same,IC50,[3],451 nM
same,"remaining at 10 min, 0.5 µM",[4],18%
same,"remaining at 10 min, 0.5 µM",[5],2%
COCC(Nc1nnc(-c2ccc(OC)cc2)o1)[C@H]1CC[C@@H](c2ccnc3ccc(F)cc32)CC1 (some centres not stated),IC50,[1],3 nM
same,"remaining at 10 min, 0.5 µM",[2],24%
same,IC50,[3],44 nM
same,"remaining at 10 min, 0.5 µM",[4],57%
same,IC50,[6],31 nM
same,"remaining at 10 min, 0.5 µM",[5],19%
COc1ccc(-c2nnc(N[C@H](C)[C@H]3CC[C@@H](c4ccnc5ccc(F)cc54)CC3)o2)cc1,IC50,[1],3 nM
same,"remaining at 10 min, 0.5 µM",[2],35%
same,IC50,[3],14 nM
same,"remaining at 10 min, 0.5 µM",[4],64%
same,"remaining at 10 min, 0.5 µM",[5],17%
C[C@@H](c1nc2ccc(Cl)cc2[nH]1)[C@H]1CC[C@@H](c2ccnc3ccc(F)cc32)CC1,IC50,[1],3 nM
same,"remaining at 10 min, 0.5 µM",[2],8%
same,IC50,[6],32 nM
C[C@@H](c1ncc(-c2ccc(Cl)cc2)o1)[C@H]1CC[C@@H](c2ccnc3ccc(F)cc32)CC1,IC50,[1],495 nM
same,"remaining at 10 min, 0.5 µM",[2],62%
same,IC50,[3],631 nM
same,"remaining at 10 min, 0.5 µM",[4],97%
same,"remaining at 10 min, 0.5 µM",[5],78%
CCC(c1nc2ncc(Cl)cc2[nH]1)[C@H]1CC[C@@H](c2ccnc3ccc(C(F)(F)F)cc32)CC1 (some centres not stated),half-life,[10],1 h
same,half-life,[11],0.683 h
same,AUC at 120 h,[12],43.6 µM·h
same,half-life,[13],0.283 h
same,IC50,[14],1130 nM
same,IC50,[1],2 nM
same,"remaining at 10 min, 0.5 µM",[2],81%
same,half-life,[15],0.9 h
same,IC50,[16],242 nM
same,IC50,[17],1470 nM
same,IC50,[3],3 nM
same,"remaining at 10 min, 0.5 µM",[4],81%
same,IC50,[18],2550 nM
same,IC50,[19],4280 nM
same,IC50,[6],21 nM
same,Papp A→B,[20],11.3 ×10⁻⁶ cm/s
same,Papp B→A,[21],6.6 ×10⁻⁶ cm/s
same,half-life,[22],1.78 h
same,half-life,[23],1.75 h
same,half-life,[24],> 2 h
same,half-life,[25],> 2 h
same,half-life,[26],1.58 h
same,Papp,[27],238 ×10⁻⁶ cm/s
same,half-life,[28],0.35 h
same,Papp,[29],263 ×10⁻⁶ cm/s
same,IC50,[30],1930 nM
same,"remaining at 10 min, 0.5 µM",[5],57%
